Published values gathered from unrelated publications.
Each line is one published result; the experiments were not run side by side.
Read-out: cell growth or viability

Structure (SMILES) | cell line | assay | conditions | measurement | result
COc1ccc(-c2ccc(-c3ccc(C(=N)N)nc3)s2)cc1 | NCI/ADR-RES | SRB |  | GI50 | 1940 nM
CN1CCN(C(=O)[C@H](CCCN[C@@H]2C[C@H]2c2ccc(F)cc2)NC(=O)c2ccc(-n3ccnn3)cc2)CC1 | NCI-H510A | resazurin | 10 days | EC50 | 0.0105 µM
COc1ccc(-c2ccc(-c3ccc(C(=N)N)nc3)s2)cc1Cl | NCI/ADR-RES | SRB |  | GI50 | 2010 nM
C=CC(=O)N1CCN(c2nc(=O)n(-c3c(C)ccnc3C(C)C)c3nc(-c4c(O)cccc4F)c(F)cc23)[C@@H](C)C1 | GP2d |  | 5 days | EC50 | > 10 µM
S=C([S][Au-][P+](CCCCCC[P+]([Au-][S]C(=S)n1cccn1)(c1ccccc1)c1ccccc1)(c1ccccc1)c1ccccc1)n1cccn1 | NCI/ADR-RES | SRB |  | GI50 | 3990 nM
Cn1nnc2c(C(N)=O)ncn2c1=O | HGC-27 |  |  | EC50 | 176 µM
O=C(O)c1ccc(CN2CCC(CN[C@@H]3C[C@H]3c3ccccc3)CC2)cc1 | NCI-H510A | resazurin | 10 days | EC50 | 0.109 µM
C=CC(=O)N1CCN(c2cc(-c3noc([C@@]4(C)CCCc5sc(N)c(C#N)c54)n3)nc(N3CCN(C)C[C@@H]3C)c2)CC1 | GP2d |  | 5 days | EC50 | 4.5 µM
CC1=C(O)C(=O)C=C2C1=CC=C1[C@@]2(C)CC[C@@]2(C)[C@@H]3C[C@](C)(C(=O)OCCCBr)CC[C@]3(C)CC[C@]12C | MGC-803 | MTT | 48 h | IC50 | 400 nM
Cc1cc(C)n(C(=S)[S][Au][PH](CCCCCC[PH]([Au][S]C(=S)n2nc(C)cc2C)(c2ccccc2)c2ccccc2)(c2ccccc2)c2ccccc2)n1 | NCI/ADR-RES | SRB |  | GI50 | 1300 nM
COc1cccc(Oc2ccccc2NC(=O)CNC(=O)c2cccc3ccccc23)c1 | NCI/ADR-RES | SRB | 48 h | GI50 | 240 nM
